SMILES strings stand for the structures. ≈ marks a conversion by molar mass, not a printed value. Some results are limits rather than exact numbers.

From ChEMBL document CHEMBL4354828, “Discovery of Taniborbactam (VNRX-5133): A Broad-Spectrum Serine- and Metallo-β-lactamase Inhibitor for Carbapenem-Resistant Bacterial Infections” (J Med Chem, 2020) come the findings set out here.

The nature of assay [1]: Inhibition of bacterial KPC-2 using imipenem as substrate preincubated for 15 mins followed by susbtrate addition and measured after 10 mins by spectrophotometric method. Further details: species or system Bacteria.
The test system of assay [2] is Klebsiella pneumoniae. The assay is described as follows: Inhibition of OXA-48 in Klebsiella pneumoniae assessed as meropenem antibacterial activity at 4 ug/ml after 16 to 20 hrs by CLSI-based microbroth dilution method (Rvb >= […] ug/ml).
Assay [3] relates to Pseudomonas aeruginosa. The assay is described as follows: Inhibition of VIM in Pseudomonas aeruginosa CDC-0457 assessed as piperacillin antibacterial activity at 16 ug/ml after 16 to 20 hrs by CLSI-based microbroth dilution method. For orientation: Dilution methods test growth across graded concentrations, often in twofold steps.
For assay [4], the system named is Klebsiella pneumoniae. Put plainly: Inhibition of KPC-2/SHV12/TEM-1 in Klebsiella pneumoniae CDC-0361 assessed as cefepime antibacterial activity at 8 ug/ml after 16 to 20 hrs by CLSI-based microbroth dilution method (reference value: […] ug/ml).
Assay [5] relates to Klebsiella pneumoniae. Put plainly: Inhibition of KPC-2 in Klebsiella pneumoniae assessed as meropenem antibacterial activity at 4 ug/ml after 16 to 20 hrs by CLSI-based microbroth dilution method (Rvb >= […] ug/ml).
In assay [6] the test system is Escherichia coli. The assay is described as follows: Inhibition of NDM-1/CMY-6/OXA-1 in Escherichia coli CDC-0055 assessed as piperacillin antibacterial activity at 16 ug/ml after 16 to 20 hrs by CLSI-based microbroth dilution method. An outline of the steps: (§1)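 MDR β-lactamase-producing Gram-negative clinical isolates. […] MIC was reported as the inhibitor concentration that restores the partner's antibacterial activity.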

Assay [7] deals with Klebsiella pneumoniae. Put plainly: Inhibition of OXA-232/OXA-9/TEM-1A/CTX-M-15/OXA-1 in Klebsiella pneumoniae CDC-0066 assessed as meropenem antibacterial activity at 4 ug/ml after 16 to 20 hrs by CLSI-based microbroth dilution method (reference value: […] ug/ml).
Assay [8] deals with Escherichia coli. Put plainly: Inhibition of NDM in Escherichia coli CDC-0452 assessed as meropenem antibacterial activity at 4 ug/ml after 16 to 20 hrs by CLSI-based microbroth dilution method (reference value: […] ug/ml).
The subject of assay [9] is Klebsiella pneumoniae. The assay is described as follows: Inhibition of OXA-232/OXA-9/TEM-1A/CTX-M-15/OXA-1 in Klebsiella pneumoniae CDC-0066 assessed as cefepime antibacterial activity at 8 ug/ml after 16 to 20 hrs by CLSI-based microbroth dilution method (Rvb > […] ug/ml).
The test system of assay [10] is Escherichia coli. The assay is described as follows: Inhibition of NDM in Escherichia coli CDC-0452 assessed as cefepime antibacterial activity after 16 to 20 hrs by CLSI-based microbroth dilution method (reference value: […] ug/ml).
Assay [11] has as its system Klebsiella pneumoniae. The assay is described as follows: Inhibition of KPC-2/SHV12/TEM-1 in Klebsiella pneumoniae CDC-0361 assessed as piperacillin antibacterial activity at 16 ug/ml after 16 to 20 hrs by CLSI-based microbroth dilution method (Rvb > […] ug/ml).
In assay [12] the test system is Klebsiella pneumoniae ATCC BAA-1705. Put plainly: Inhibition of KPC-2 in Klebsiella pneumoniae ATCC BAA 1705 assessed as meropenem antibacterial activity at 4 ug/ml after 16 to 20 hrs by CLSI-based microbroth dilution method (reference value: […] ug/ml).
Assay [13] has the same test system. Put plainly: Inhibition of KPC-2 in Klebsiella pneumoniae ATCC BAA 1705 assessed as piperacillin antibacterial activity at 16 ug/ml after 16 to 20 hrs by CLSI-based microbroth dilution method (Rvb > […] ug/ml).
In assay [14] the test system is Pseudomonas aeruginosa. Put plainly: Inhibition of VIM in Pseudomonas aeruginosa CDC-0457 assessed as cefepime antibacterial activity at 8 ug/ml after 16 to 20 hrs by CLSI-based microbroth dilution method.
The test system of assay [15] is Pseudomonas aeruginosa. The assay is described as follows: Inhibition of VIM in Pseudomonas aeruginosa CDC-0457 assessed as meropenem antibacterial activity at 4 ug/ml after 16 to 20 hrs by CLSI-based microbroth dilution method.
Assay [16] has as its system Pseudomonas aeruginosa. The assay is described as follows: Inhibition of KPC-2/PDC-42 in Pseudomonas aeruginosa CDC-0356 assessed as piperacillin antibacterial activity at 16 ug/ml after 16 to 20 hrs by CLSI-based microbroth dilution method (Rvb > […] ug/ml).
Assay [17] deals with Escherichia coli. Put plainly: Inhibition of NDM-1/CMY-6/OXA-1 in Escherichia coli CDC-0055 assessed as cefepime antibacterial activity at 8 ug/ml after 16 to 20 hrs by CLSI-based microbroth dilution method. An outline of the steps: as §1
The subject of assay [18] is Klebsiella pneumoniae. Put plainly: Inhibition of OXA-232/OXA-9/TEM-1A/CTX-M-15/OXA-1 in Klebsiella pneumoniae CDC-0066 assessed as piperacillin antibacterial activity at 16 ug/ml after 16 to 20 hrs by CLSI-based microbroth dilution method (Rvb > […] ug/ml).
Assay [19] relates to Pseudomonas aeruginosa. Put plainly: Inhibition of KPC-2/PDC-42 in Pseudomonas aeruginosa CDC-0356 assessed as meropenem antibacterial activity at 4 ug/ml after 16 to 20 hrs by CLSI-based microbroth dilution method (reference value: […] ug/ml).
A short description of assay [20]: Inhibition of bacterial VIM-2 using nitrocefin as substrate preincubated for 15 mins followed by susbtrate addition and measured after 10 mins by spectrophotometric method. Further details: species or system Bacteria. In outline:
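Purified β-lactamase inhibition. IC50 values are the average of duplicates unless otherwise indicated.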

Assay [21] deals with Klebsiella pneumoniae. The assay is described as follows: Inhibition of VIM-27/CTX-M-15/SHV-11/OXA-1 in Klebsiella pneumoniae CDC-0040 assessed as cefepime antibacterial activity at 8 ug/ml after 16 to 20 hrs by CLSI-based microbroth dilution method.
Assay [22] deals with Klebsiella pneumoniae. The assay is described as follows: Inhibition of KPC-2/SHV12/TEM-1 in Klebsiella pneumoniae CDC-0361 assessed as meropenem antibacterial activity at 4 ug/ml after 16 to 20 hrs by CLSI-based microbroth dilution method (reference value: […] ug/ml).
For assay [23], the system named is Klebsiella pneumoniae. Put plainly: Inhibition of VIM-27/CTX-M-15/SHV-11/OXA-1 in Klebsiella pneumoniae CDC-0040 assessed as meropenem antibacterial activity at 4 ug/ml after 16 to 20 hrs by CLSI-based microbroth dilution method.
Assay [24] deals with Klebsiella pneumoniae. Put plainly: Inhibition of VIM-27/CTX-M-15/SHV-11/OXA-1 in Klebsiella pneumoniae CDC-0040 assessed as piperacillin antibacterial activity at 16 ug/ml after 16 to 20 hrs by CLSI-based microbroth dilution method.
For assay [25], the system named is Klebsiella pneumoniae. Put plainly: Inhibition of VIM-4 in Klebsiella pneumoniae assessed as meropenem antibacterial activity at 4 ug/ml after 16 to 20 hrs by CLSI-based microbroth dilution method (Rvb >= […] ug/ml).
Assay [26] addresses Beta-lactamase VIM-2 (Pseudomonas aeruginosa) (UniProt Q9K2N0). Put plainly: Inhibition of VIM-2 in Pseudomonas aeruginosa assessed as meropenem antibacterial activity at 4 ug/ml after 16 to 20 hrs by CLSI-based microbroth dilution method (Rvb >= […] ug/ml).
Assay [27] is described as follows: Inhibition of bacterial AmpC using nitrocefin as substrate preincubated for 15 mins followed by susbtrate addition and measured after 10 mins by spectrophotometric method. Further details: species or system Bacteria.
Assay [28] concerns Klebsiella pneumoniae ATCC BAA-1705. The assay is described as follows: Inhibition of KPC-2 in Klebsiella pneumoniae ATCC BAA 1705 assessed as cefepime antibacterial activity at 8 ug/ml after 16 to 20 hrs by CLSI-based microbroth dilution method. An outline of the steps: as §1
Assay [29] deals with Pseudomonas aeruginosa. Put plainly: Inhibition of KPC-2/PDC-42 in Pseudomonas aeruginosa CDC-0356 assessed as cefepime antibacterial activity at 8 ug/ml after 16 to 20 hrs by CLSI-based microbroth dilution method (Rvb > […] ug/ml).
Assay [30] has as its system Escherichia coli. The assay is described as follows: Inhibition of NDM-1/CMY-6/OXA-1 in Escherichia coli CDC-0055 assessed as meropenem antibacterial activity at 4 ug/ml after 16 to 20 hrs by CLSI-based microbroth dilution method (reference value: […] ug/ml).
Assay [31] in a line: Inhibition of bacterial OXA-48 using nitrocefin as substrate preincubated for 15 mins followed by susbtrate addition and measured after 10 mins by spectrophotometric method. Further details: species or system Bacteria.
Assay [32] has as its system Escherichia coli. The assay is described as follows: Inhibition of NDM in Escherichia coli CDC-0452 assessed as piperacillin antibacterial activity at 16 ug/ml after 16 to 20 hrs by CLSI-based microbroth dilution method (Rvb > […] ug/ml).
A short description of assay [33]: Inhibition of bacterial OXA-1 using nitrocefin as substrate preincubated for 15 mins followed by susbtrate addition and measured after 10 mins by spectrophotometric method. Further details: species or system Bacteria.
A short description of assay [34]: Inhibition of bacterial CMY-2 using nitrocefin as substrate preincubated for 15 mins followed by susbtrate addition and measured after 10 mins by spectrophotometric method. Further details: species or system Bacteria.
The nature of assay [35]: Inhibition of bacterial NDM-1 using cefepime as substrate preincubated for 15 mins followed by susbtrate addition and measured after 10 mins by spectrophotometric method. Further details: species or system Bacteria.
The nature of assay [36]: Inhibition of bacterial CTX-M-15 using cefotaxime as substrate preincubated for 15 mins followed by susbtrate addition and measured after 10 mins by spectrophotometric method. Further details: species or system Bacteria.
Assay [37] is described as follows: Inhibition of bacterial IMP-1 using nitrocefin as substrate preincubated for 15 mins followed by susbtrate addition and measured after 10 mins by spectrophotometric method. Further details: species or system Bacteria.

As to `NCc1ccc(CC(=O)N[C@H]2Cc3cccc(C(=O)O)c3OB2O)cc1`, the IC50 is 40 nM in [1], 270 nM in [20], 12 nM in assay [27] and 1800 nM in assay [31]. Further, the MIC in the assay on Klebsiella pneumoniae [2] was 1 µg/mL (≈ 2.82 µM); in the assay on Pseudomonas aeruginosa [3], above 16 µg/mL; with Klebsiella pneumoniae [4] it was 0.0079 µg/mL (≈ 0.0223 µM); with Klebsiella pneumoniae [5] it was 0.5 µg/mL (≈ 1.41 µM); in the assay on Escherichia coli [6], 16 µg/mL (≈ 45.2 µM); with Klebsiella pneumoniae [7] it was 4 µg/mL (≈ 11.3 µM). For the same compound, the MIC in the assay on Escherichia coli [8] turned out to be 2 µg/mL (≈ 5.65 µM); with Klebsiella pneumoniae [9] it was 4 µg/mL (≈ 11.3 µM); in the assay on Escherichia coli [10], 2 µg/mL (≈ 5.65 µM); in the assay on Klebsiella pneumoniae [11], 0.5 µg/mL (≈ 1.41 µM); in [12], 0.0079 µg/mL (≈ 0.0223 µM); in assay [13], 2 µg/mL (≈ 5.65 µM). Besides, the MIC was 8 µg/mL (≈ 22.6 µM) in the assay on Pseudomonas aeruginosa [14]; above 16 µg/mL with Pseudomonas aeruginosa [15]; 2 µg/mL (≈ 5.65 µM) in the assay with Pseudomonas aeruginosa [16]; 4 µg/mL (≈ 11.3 µM) in the assay with Escherichia coli [17]; above 16 µg/mL with Klebsiella pneumoniae [18]; 1 µg/mL (≈ 2.82 µM) with Pseudomonas aeruginosa [19]. The MIC was above 16 µg/mL with Klebsiella pneumoniae [21]; 0.0079 µg/mL (≈ 0.0223 µM) in the assay with Klebsiella pneumoniae [22]; above 16 µg/mL with Klebsiella pneumoniae [23]; above 16 µg/mL with Klebsiella pneumoniae [24]; 4 µg/mL (≈ 11.3 µM) in the assay on Klebsiella pneumoniae [25]; 8 µg/mL (≈ 22.6 µM) in assay [26]. Also, the MIC in assay [28] turned out to be 0.06 µg/mL (≈ 0.169 µM); in the assay with Pseudomonas aeruginosa [29], 2 µg/mL (≈ 5.65 µM); in the assay with Escherichia coli [30], 1 µg/mL (≈ 2.82 µM); with Escherichia coli [32], 8 µg/mL (≈ 22.6 µM).
Take `O=C(O)[C@H]1/C(=C/CO)O[C@@H]2CC(=O)N21` [CLAVULANIC ACID]: the IC50 is 1800 nM in [1]; 120 nM in assay [33]; above 100000 nM in assay [34]; above 100000 nM in assay [20]; above 100000 nM in assay [35]; 40 nM in assay [36]. In addition, the IC50 is above 100000 nM in assay [37] and 30000 nM in [31].

For orientation: IC50 means the concentration that inhibits the measured activity by half. Read a high IC50 as weaker potency.
